The source of these data is ChEMBL document CHEMBL3232870, “Discovery of 3-(4-methanesulfonylphenoxy)-N-[1-(2-methoxy-ethoxymethyl)-1H-pyrazol-3-yl]-5-(3-methylpyridin-2-yl)-benzamide as a novel glucokinase activator (GKA) for the treatment of type 2 diabetes mellitus” (Bioorg Med Chem, 2014).

The target in one data set is T1, Hexokinase-4 (Homo sapiens, UniProt P35557).
T1 sequence (P35557 whole entry): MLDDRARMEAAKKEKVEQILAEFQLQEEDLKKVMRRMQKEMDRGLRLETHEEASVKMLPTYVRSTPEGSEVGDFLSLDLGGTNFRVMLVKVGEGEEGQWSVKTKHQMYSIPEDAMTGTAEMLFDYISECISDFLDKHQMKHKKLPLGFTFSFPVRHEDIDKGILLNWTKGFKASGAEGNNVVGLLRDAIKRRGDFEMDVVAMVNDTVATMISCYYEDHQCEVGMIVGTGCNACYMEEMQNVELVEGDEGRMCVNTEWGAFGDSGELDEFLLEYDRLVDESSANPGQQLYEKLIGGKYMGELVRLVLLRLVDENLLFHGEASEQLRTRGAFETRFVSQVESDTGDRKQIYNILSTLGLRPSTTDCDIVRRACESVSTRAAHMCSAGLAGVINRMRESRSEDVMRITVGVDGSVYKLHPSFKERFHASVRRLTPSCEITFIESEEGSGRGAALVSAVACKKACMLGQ
Nature of the data set: Activation of recombinant human pancreatic glucokinase using 10 mM glucose by spectrophotometry. The method in brief: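 Purified recombinant human pancreatic glucokinase, compounds in DMSO. Buffer: 25 mM HEPES pH 7.4, 10 mM glucose, 25 mM KCl, 1 mM MgCl2, 1 mM DTT, 1 mM ATP, 1 mM NADP, 2.5 U/mL G6PDH. Activity was expressed against DMSO-only control (100%). EC50 came from 12 concentrations fitted to a variable-slope sigmoidal curve. Values are means of three duplicate runs.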

The next data set concerns Hepatocyte. Nature of the data set: Induction of 2-Deoxy-D-[3H]-glucose uptake in rat Hepatocytes using 5.5 mM glucose after 4 hrs by liquid scintillation counting. It is filed as functional. The method, boiled down: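 Rat primary hepatocytes, isolated by collagenase liver perfusion, viability over 85%. Cells attached 36 h on collagen I in MEM with 10% FBS, then serum-starved 12 h. Incubated 4 h in serum-free MEM with 5.5 mM glucose and 2-deoxy-D-[3H]-glucose, with or without compound. Washed in ice-cold PBS, lysed in 0.1 N NaOH, scintillation counted, expressed as % increase over control.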

Data set [1] has as its system Mus musculus. Nature of the data set: Antidiabetic activity in glucose-treated C57BL/J6 db/db mouse assessed as reduction of glucose AUC at 50 mg/kg, po preincubated for 30 mins followed by glucose challenge measured after 30 to 180 mins by oral glucose tolerance test relative to control. It is filed as functional. More on the design: scale not given: the % may be the effect or the level left. Conditions: in the assay text read “C57BL/J6 mouse” for “C57BL/J6 db/db mouse”. The method, boiled down:
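Oral glucose tolerance test. Mice: eight-week-old male C57BL/6 or ten-week-old male C57BLKS/J db/db, fasted overnight with water. Compound or 0.5% methylcellulose vehicle given orally, then an oral 2 g/kg glucose challenge 30 min later. Tail-tip blood glucose was read just before and at 30, 60, 90, 120 and 180 min. AUC was calculated from the time–glucose curve; n = 6.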

Data set [2] deals with Mus musculus. Briefly: Antidiabetic activity in glucose-treated C57BL/J6 mouse assessed as reduction of glucose AUC at 300 mg/kg, po preincubated for 30 mins followed by glucose challenge measured after 30 to 180 mins by oral glucose tolerance test relative to control. Details: scale not given: the % may be the effect or the level left.
Data set [3] concerns Mus musculus. Briefly: Toxicity in fasting C57BL/J6 mouse assessed as glucose lowering effect at 30 mg/kg, po after 30 to 360 mins. It is filed as organism-based. More on the design: dose 30 mg/kg, route oral. The note with it: in vivo. The method in brief:
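Eight-week-old male C57BL/6 mice were fasted 6 h with free access to water, then dosed orally with compound or 0.5% methylcellulose vehicle, with no glucose challenge. Blood glucose was followed up to 360 min, n = 6 per group.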

`COCC(C)NCc1csc(NC(=O)c2cc(Oc3ccc(S(C)(=O)=O)cc3)cc(-c3ncccc3C)c2)n1` (centres undefined): on Hexokinase-4, the EC50 (in general, the concentration that produces a half-maximal response) came out at 8 nM. In addition, the “fold change (FC)” value in the data set with Hepatocyte is recorded as 1.72.
The matching figures for `COCCN(C)Cc1csc(NC(=O)c2cc(Oc3ccc(S(C)(=O)=O)cc3)cc(-c3ncccc3C)c2)n1`: 7460 nM and 1.46.
Take `Cc1cccnc1-c1cc(Oc2ccc(S(C)(=O)=O)cc2)cc(C(=O)Nc2nc(CNC(C)C)cs2)c1`: the EC50 on Hexokinase-4 came out at 463 nM. The “fold change (FC)” value with Hepatocyte is given as 1.47. Also, the Activity in the data set on Mus musculus [1] is 2.2%.
Consider `CCN(CC)Cc1csc(NC(=O)c2cc(Oc3ccc(S(C)(=O)=O)cc3)cc(-c3ncccc3C)c2)n1`, for which, at Hexokinase-4, the EC50 was more than 50000 nM.
On to `Cc1cccnc1-c1cc(Oc2ccc(S(C)(=O)=O)cc2)cc(C(=O)Nc2ccn(C)n2)c1`, for which the EC50 at Hexokinase-4 was found to be 807 nM. For the same compound, the “fold change (FC)” value in the data set on Hepatocyte amounted to 1.74. In addition, the Activity in the data set with Mus musculus [1] is given as 24.1%.
Turning to `Cc1cccnc1-c1cc(Oc2ccc(S(C)(=O)=O)cc2)cc(C(=O)Nc2nc(CN3CCN(C)CC3)cs2)c1`, the EC50 on Hexokinase-4 stood at 688 nM. Also, the “fold change (FC)” value in the data set with Hepatocyte came to 1.19. Besides, the Activity with Mus musculus [1] is recorded as 4.4%.
The matching figures for `CCNC(=O)Cc1csc(NC(=O)c2cc(Oc3ccc(S(C)(=O)=O)cc3)cc(-c3ncccc3C)c2)n1`: 5 nM, 2.54 and -0.3%.
The matching figures for `COCCN(CCOC)Cc1csc(NC(=O)c2cc(Oc3ccc(S(C)(=O)=O)cc3)cc(-c3ncccc3C)c2)n1`: 2430 nM, 2.02 and 20.2%.
On to `C#CCNCc1csc(NC(=O)c2cc(Oc3ccc(S(C)(=O)=O)cc3)cc(-c3ncccc3C)c2)n1`, for which the concentration giving a half-maximal response (EC50) on Hexokinase-4 stood at 106 nM. In addition, in the data set on Hepatocyte, the “fold change (FC)” value was 2.35.
Turning to `CCN(CC)CCn1ccc(NC(=O)c2cc(Oc3ccc(S(C)(=O)=O)cc3)cc(-c3ncccc3C)c2)n1`, the concentration giving a half-maximal response (EC50) at Hexokinase-4 was more than 50000 nM.
As for `Cc1cccnc1-c1cc(Oc2ccc(S(C)(=O)=O)cc2)cc(C(=O)Nc2nc(CN3CCOCC3)cs2)c1`, at Hexokinase-4, the EC50 was determined as 212 nM. Also, the “fold change (FC)” value with Hepatocyte is given as 2.1.
On to `CCCNCc1csc(NC(=O)c2cc(Oc3ccc(S(C)(=O)=O)cc3)cc(-c3ncccc3C)c2)n1`, for which the EC50 on Hexokinase-4 was more than 50000 nM.
For `CN(C)C(=N)NC(=N)N` [METFORMIN], the Activity with Mus musculus [2] is on record as 29.9%.
As for `Cc1cccnc1-c1cc(Oc2ccc(S(C)(=O)=O)cc2)cc(C(=O)Nc2ccn(CCN3CCOCC3)n2)c1`, the EC50 on Hexokinase-4 is 441 nM. Also, in the data set with Hepatocyte, the “fold change (FC)” value amounted to 1.86. Further, the Activity in the data set with Mus musculus [1] was 17.8%.
With `N[C@@H](CC(=O)N1CCn2c(nnc2C(F)(F)F)C1)Cc1cc(F)c(F)cc1F` [SITAGLIPTIN], the Activity entry with Mus musculus [3] is listed as “Non-toxic”.
For `CCOCn1ccc(NC(=O)c2cc(Oc3ccc(S(C)(=O)=O)cc3)cc(-c3ncccc3C)c2)n1`, the half-maximal effective concentration (EC50) at Hexokinase-4 is more than 50000 nM.
For `Cc1cccnc1-c1cc(Oc2ccc(S(C)(=O)=O)cc2)cc(C(=O)Nc2ncc(F)s2)c1`, on Hexokinase-4, the concentration giving a half-maximal response (EC50) was found to be 238 nM. The “fold change (FC)” value in the data set with Hepatocyte is 1.75. Also, the Activity with Mus musculus [1] turned out to be 22.6%.
As for `Cc1cccnc1-c1cc(Oc2ccc(S(C)(=O)=O)cc2)cc(C(=O)Nc2nc(CC(=O)NC3CC3)cs2)c1`, at Hexokinase-4, the EC50 was determined as 103 nM. In addition, the “fold change (FC)” value with Hepatocyte was 1.8. Further, the Activity with Mus musculus [1] is given as -3.1%.
For the compound `Cc1cccnc1-c1cc(Oc2ccc(S(C)(=O)=O)cc2)cc(C(=O)Nc2nc(CN3CCNCC3)cs2)c1`, the EC50 at Hexokinase-4 was more than 50000 nM.
With `COC(CNCc1csc(NC(=O)c2cc(Oc3ccc(S(C)(=O)=O)cc3)cc(-c3ncccc3C)c2)n1)OC`, at Hexokinase-4, the EC50 was found to be 33 nM. In addition, in the data set with Hepatocyte, the “fold change (FC)” value stood at 1.92.
For `Cc1cccnc1-c1cc(Oc2ccc(S(C)(=O)=O)cc2)cc(C(=O)Nc2nccs2)c1`, the EC50 on Hexokinase-4 is 95 nM. Further, the “fold change (FC)” value with Hepatocyte worked out at 1.98. Besides, the Activity in the data set on Mus musculus [1] is recorded as 29.8%.
